# Reference: ChEMBL document CHEMBL3352325, “Synthesis and biological evaluation of novel aniline-derived asiatic acid derivatives as potential anticancer agents” (Eur J Med Chem, 2014)
# System: MGC-803
# Experiment: Cytotoxicity against human MGC803 cells after 48 hrs by MTT assay
# Type: functional, cell-based
# Conditions: MGC-803, 48 h
# Summary of the method: (§1)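 Cells grown in medium with 10% heat-inactivated FBS, 5% CO2, 37 °C. Compounds given in medium with 1% DMSO at 1.25–20 graded concentrations; 1% DMSO medium served as control. MTT (5 mg/mL) added, formazan dissolved in DMSO, absorbance read at 570/630 nm. Survival expressed relative to negative control. IC50 by Bliss method (n=5), at least three independent experiments, mean ± SD.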
row,SMILES,IC50 [µM]
1,COc1cccc(NC(=O)[C@]23CC[C@@H](C)[C@H](C)[C@H]2C2=CC(=O)[C@@H]4[C@@]5(C)C[C@@H](O)[C@H](O)[C@@](C)(CO)[C@@H]5CC[C@@]4(C)[C@]2(C)CC3)c1,24.3
2,C[C@H]1[C@H](C)CC[C@]2(C(=O)Nc3ccc(F)cc3)CC[C@]3(C)C(=CC(=O)[C@@H]4[C@@]5(C)C[C@@H](O)[C@H](O)[C@@](C)(CO)[C@@H]5CC[C@]43C)[C@H]12,26.6
3,C[C@H]1[C@H](C)CC[C@]2(C(=O)Nc3ccccc3F)CC[C@]3(C)C(=CC(=O)[C@@H]4[C@@]5(C)C[C@@H](O)[C@H](O)[C@@](C)(CO)[C@@H]5CC[C@]43C)[C@H]12,19.9
4,Cc1cc(Br)ccc1NC(=O)[C@]12CC[C@@H](C)[C@H](C)[C@H]1C1=CC(=O)[C@@H]3[C@@]4(C)C[C@@H](O)[C@H](O)[C@@](C)(CO)[C@@H]4CC[C@@]3(C)[C@]1(C)CC2,14.6
5,C[C@H]1[C@H](C)CC[C@]2(C(=O)Nc3ccccc3)CC[C@]3(C)C(=CC(=O)[C@@H]4[C@@]5(C)C[C@@H](O)[C@H](O)[C@@](C)(CO)[C@@H]5CC[C@]43C)[C@H]12,> 100

# System: NCI-H460
# Experiment: Cytotoxicity against human NCI-H460 cells after 48 hrs by MTT assay
# Type: functional, cell-based
# Conditions: NCI-H460, 48 h
# Summary of the method: as §1
row,SMILES,IC50 [µM]
1,COc1cccc(NC(=O)[C@]23CC[C@@H](C)[C@H](C)[C@H]2C2=CC(=O)[C@@H]4[C@@]5(C)C[C@@H](O)[C@H](O)[C@@](C)(CO)[C@@H]5CC[C@@]4(C)[C@]2(C)CC3)c1,23.1
2,C[C@H]1[C@H](C)CC[C@]2(C(=O)Nc3ccc(F)cc3)CC[C@]3(C)C(=CC(=O)[C@@H]4[C@@]5(C)C[C@@H](O)[C@H](O)[C@@](C)(CO)[C@@H]5CC[C@]43C)[C@H]12,31.9
3,C[C@H]1[C@H](C)CC[C@]2(C(=O)Nc3ccccc3F)CC[C@]3(C)C(=CC(=O)[C@@H]4[C@@]5(C)C[C@@H](O)[C@H](O)[C@@](C)(CO)[C@@H]5CC[C@]43C)[C@H]12,61.6
4,Cc1cc(Br)ccc1NC(=O)[C@]12CC[C@@H](C)[C@H](C)[C@H]1C1=CC(=O)[C@@H]3[C@@]4(C)C[C@@H](O)[C@H](O)[C@@](C)(CO)[C@@H]4CC[C@@]3(C)[C@]1(C)CC2,23.8
5,C[C@H]1[C@H](C)CC[C@]2(C(=O)Nc3ccccc3)CC[C@]3(C)C(=CC(=O)[C@@H]4[C@@]5(C)C[C@@H](O)[C@H](O)[C@@](C)(CO)[C@@H]5CC[C@]43C)[C@H]12,12.2

# System: HepG2
# Experiment: Cytotoxicity against human HepG2 cells after 48 hrs by MTT assay
# Type: functional, cell-based
# Conditions: HepG2, 48 h
# Summary of the method: as §1
row,SMILES,IC50 [µM]
1,COc1cccc(NC(=O)[C@]23CC[C@@H](C)[C@H](C)[C@H]2C2=CC(=O)[C@@H]4[C@@]5(C)C[C@@H](O)[C@H](O)[C@@](C)(CO)[C@@H]5CC[C@@]4(C)[C@]2(C)CC3)c1,8.89
2,C[C@H]1[C@H](C)CC[C@]2(C(=O)Nc3ccc(F)cc3)CC[C@]3(C)C(=CC(=O)[C@@H]4[C@@]5(C)C[C@@H](O)[C@H](O)[C@@](C)(CO)[C@@H]5CC[C@]43C)[C@H]12,> 100
3,C[C@H]1[C@H](C)CC[C@]2(C(=O)Nc3ccccc3F)CC[C@]3(C)C(=CC(=O)[C@@H]4[C@@]5(C)C[C@@H](O)[C@H](O)[C@@](C)(CO)[C@@H]5CC[C@]43C)[C@H]12,> 100
4,Cc1cc(Br)ccc1NC(=O)[C@]12CC[C@@H](C)[C@H](C)[C@H]1C1=CC(=O)[C@@H]3[C@@]4(C)C[C@@H](O)[C@H](O)[C@@](C)(CO)[C@@H]4CC[C@@]3(C)[C@]1(C)CC2,22.8
5,C[C@H]1[C@H](C)CC[C@]2(C(=O)Nc3ccccc3)CC[C@]3(C)C(=CC(=O)[C@@H]4[C@@]5(C)C[C@@H](O)[C@H](O)[C@@](C)(CO)[C@@H]5CC[C@]43C)[C@H]12,> 100

# System: HeLa
# Experiment: Cytotoxicity against human HeLa cells after 48 hrs by MTT assay
# Type: functional, cell-based
# Conditions: not given
# Summary of the method: as §1
row,SMILES,IC50 [µM]
1,COc1cccc(NC(=O)[C@]23CC[C@@H](C)[C@H](C)[C@H]2C2=CC(=O)[C@@H]4[C@@]5(C)C[C@@H](O)[C@H](O)[C@@](C)(CO)[C@@H]5CC[C@@]4(C)[C@]2(C)CC3)c1,17.8
2,C[C@H]1[C@H](C)CC[C@]2(C(=O)Nc3ccc(F)cc3)CC[C@]3(C)C(=CC(=O)[C@@H]4[C@@]5(C)C[C@@H](O)[C@H](O)[C@@](C)(CO)[C@@H]5CC[C@]43C)[C@H]12,20.8
3,C[C@H]1[C@H](C)CC[C@]2(C(=O)Nc3ccccc3F)CC[C@]3(C)C(=CC(=O)[C@@H]4[C@@]5(C)C[C@@H](O)[C@H](O)[C@@](C)(CO)[C@@H]5CC[C@]43C)[C@H]12,32.5
4,Cc1cc(Br)ccc1NC(=O)[C@]12CC[C@@H](C)[C@H](C)[C@H]1C1=CC(=O)[C@@H]3[C@@]4(C)C[C@@H](O)[C@H](O)[C@@](C)(CO)[C@@H]4CC[C@@]3(C)[C@]1(C)CC2,15.7
5,C[C@H]1[C@H](C)CC[C@]2(C(=O)Nc3ccccc3)CC[C@]3(C)C(=CC(=O)[C@@H]4[C@@]5(C)C[C@@H](O)[C@H](O)[C@@](C)(CO)[C@@H]5CC[C@]43C)[C@H]12,26.9

# System: not listed separately
# Experiment: Cytotoxicity against human SMMC-7404 cells after 48 hrs by MTT assay
# Type: functional, cell-based
# Conditions: SMMC-7404, 48 h
# Summary of the method: as §1
row,SMILES,IC50 [µM]
1,COc1cccc(NC(=O)[C@]23CC[C@@H](C)[C@H](C)[C@H]2C2=CC(=O)[C@@H]4[C@@]5(C)C[C@@H](O)[C@H](O)[C@@](C)(CO)[C@@H]5CC[C@@]4(C)[C@]2(C)CC3)c1,23.5
2,C[C@H]1[C@H](C)CC[C@]2(C(=O)Nc3ccc(F)cc3)CC[C@]3(C)C(=CC(=O)[C@@H]4[C@@]5(C)C[C@@H](O)[C@H](O)[C@@](C)(CO)[C@@H]5CC[C@]43C)[C@H]12,> 100
3,C[C@H]1[C@H](C)CC[C@]2(C(=O)Nc3ccccc3F)CC[C@]3(C)C(=CC(=O)[C@@H]4[C@@]5(C)C[C@@H](O)[C@H](O)[C@@](C)(CO)[C@@H]5CC[C@]43C)[C@H]12,23.2
4,Cc1cc(Br)ccc1NC(=O)[C@]12CC[C@@H](C)[C@H](C)[C@H]1C1=CC(=O)[C@@H]3[C@@]4(C)C[C@@H](O)[C@H](O)[C@@](C)(CO)[C@@H]4CC[C@@]3(C)[C@]1(C)CC2,17
5,C[C@H]1[C@H](C)CC[C@]2(C(=O)Nc3ccccc3)CC[C@]3(C)C(=CC(=O)[C@@H]4[C@@]5(C)C[C@@H](O)[C@H](O)[C@@](C)(CO)[C@@H]5CC[C@]43C)[C@H]12,> 100

# System: HUVEC
# Experiment: Cytotoxicity against human HUVEC cells after 48 hrs by MTT assay
# Type: cell-based
# Conditions: not given
# Summary of the method: as §1
row,SMILES,IC50 [µM]
1,COc1cccc(NC(=O)[C@]23CC[C@@H](C)[C@H](C)[C@H]2C2=CC(=O)[C@@H]4[C@@]5(C)C[C@@H](O)[C@H](O)[C@@](C)(CO)[C@@H]5CC[C@@]4(C)[C@]2(C)CC3)c1,> 100
2,C[C@H]1[C@H](C)CC[C@]2(C(=O)Nc3ccc(F)cc3)CC[C@]3(C)C(=CC(=O)[C@@H]4[C@@]5(C)C[C@@H](O)[C@H](O)[C@@](C)(CO)[C@@H]5CC[C@]43C)[C@H]12,> 100
3,C[C@H]1[C@H](C)CC[C@]2(C(=O)Nc3ccccc3F)CC[C@]3(C)C(=CC(=O)[C@@H]4[C@@]5(C)C[C@@H](O)[C@H](O)[C@@](C)(CO)[C@@H]5CC[C@]43C)[C@H]12,> 100
4,Cc1cc(Br)ccc1NC(=O)[C@]12CC[C@@H](C)[C@H](C)[C@H]1C1=CC(=O)[C@@H]3[C@@]4(C)C[C@@H](O)[C@H](O)[C@@](C)(CO)[C@@H]4CC[C@@]3(C)[C@]1(C)CC2,> 100
5,C[C@H]1[C@H](C)CC[C@]2(C(=O)Nc3ccccc3)CC[C@]3(C)C(=CC(=O)[C@@H]4[C@@]5(C)C[C@@H](O)[C@H](O)[C@@](C)(CO)[C@@H]5CC[C@]43C)[C@H]12,> 100
